Assay results from ChEMBL document CHEMBL4765368, “Structure guided design and synthesis of furyl thiazolidinedione derivatives as inhibitors of GLUT 1 and GLUT 4, and evaluation of their anti-leukemic potential” (Eur J Med Chem, 2020).
Active and inactive are the calls of the source. No cut-off for these calls is given here.

Experiments:
[1] = target: Histone deacetylase 4 (Homo sapiens) (UniProt P56524); test: Inhibition of recombinant human N-terminal GST-tagged HDAC4 (627 to end residues) expressed in baculovirus infected Sf9 insect cells assessed as residual activity at 50 uM using Boc-Lys(trifluoroacetyl)-AMC as substrate preincubated for 60 mins followed by substrate addition and measured after 60 mins by fluorescence assay relative to control; conditions: time 120.0 min
Homo sapiens = species: Homo sapiens; test: Selectivity ratio of IC50 for inhibition of transport activity of human GLUT4 expressed in hexose transporter deficient W4000fgy1 erg4 yeast cells to IC50 for inhibition of transport activity of human GLUT1 expressed in hexose transporter deficient VW4000fgy1 yeast cells; assay type: cell-based
In short: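 GLUT1 (VW4000fgy1) or GLUT4 (VW4000fgy1erg4) hxt0 yeast were grown on maltose and then glucose and resuspended in PBS pH 7.4 at OD600 ~10. Compound was used at 0.1–100 μM, final 1% DMSO. Uptake of 5 mM 14C-glucose over 10 min was stopped with ice-cold quench buffer, filtered and counted by scintillation. IC50 was taken from dose-response curves of three independent measurements.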

[2] = target: T1, Solute carrier family 2, facilitated glucose transporter member 4 (Homo sapiens) (UniProt P14672); test: Inhibition of transport activity of human GLUT4 expressed in hexose transporter deficient […] erg4 yeast cells assessed as reduction in transporter-mediated [14C]-hexose uptake into cells at 100 uM measured after 10 mins by scintillation counting method relative to control; assay type: cell-based
T1 sequence (whole entry): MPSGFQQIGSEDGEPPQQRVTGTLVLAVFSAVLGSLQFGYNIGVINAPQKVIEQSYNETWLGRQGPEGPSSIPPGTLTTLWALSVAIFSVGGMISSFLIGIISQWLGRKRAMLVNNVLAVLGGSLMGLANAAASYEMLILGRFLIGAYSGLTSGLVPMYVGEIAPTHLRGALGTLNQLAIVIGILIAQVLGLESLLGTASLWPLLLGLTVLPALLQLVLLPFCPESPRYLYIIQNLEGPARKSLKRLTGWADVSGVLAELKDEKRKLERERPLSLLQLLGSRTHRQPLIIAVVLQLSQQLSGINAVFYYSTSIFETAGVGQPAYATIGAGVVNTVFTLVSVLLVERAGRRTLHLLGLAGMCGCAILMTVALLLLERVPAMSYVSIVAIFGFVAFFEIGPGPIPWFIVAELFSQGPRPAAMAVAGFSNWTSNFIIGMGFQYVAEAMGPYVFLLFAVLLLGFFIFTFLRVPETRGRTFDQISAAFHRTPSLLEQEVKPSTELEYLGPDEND
In short: (§1)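 The hxt0 yeast strain expressing one human GLUT was grown at 30 °C and resuspended in PBS pH 7.4 at OD600 ~10. Uptake was started with 14C-glucose at 5 mM final (GLUT1, GLUT4) or 14C-fructose at 10 mM final (GLUT5). It was quenched after 10 min with ice-cold 0.1 M KPi/0.1 M LiCl pH 5.5, filtered and counted by scintillation. Compound at 100 μM with 1% DMSO; DMSO control and phloretin 200 μM (GLUT1/4) or MSNBA 100 μM (GLUT5) as references. Triplicates.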

[3] = target: T2, Solute carrier family 2, facilitated glucose transporter member 1 (Homo sapiens) (UniProt P11166); test: Inhibition of transport activity of human GLUT1 expressed in hexose transporter deficient VW4000fgy1 yeast cells assessed as reduction in transporter-mediated [14C]-hexose uptake into cells at 100 uM measured after 10 mins by scintillation counting method relative to control; assay type: cell-based; in short: as §1
T2 sequence (whole entry): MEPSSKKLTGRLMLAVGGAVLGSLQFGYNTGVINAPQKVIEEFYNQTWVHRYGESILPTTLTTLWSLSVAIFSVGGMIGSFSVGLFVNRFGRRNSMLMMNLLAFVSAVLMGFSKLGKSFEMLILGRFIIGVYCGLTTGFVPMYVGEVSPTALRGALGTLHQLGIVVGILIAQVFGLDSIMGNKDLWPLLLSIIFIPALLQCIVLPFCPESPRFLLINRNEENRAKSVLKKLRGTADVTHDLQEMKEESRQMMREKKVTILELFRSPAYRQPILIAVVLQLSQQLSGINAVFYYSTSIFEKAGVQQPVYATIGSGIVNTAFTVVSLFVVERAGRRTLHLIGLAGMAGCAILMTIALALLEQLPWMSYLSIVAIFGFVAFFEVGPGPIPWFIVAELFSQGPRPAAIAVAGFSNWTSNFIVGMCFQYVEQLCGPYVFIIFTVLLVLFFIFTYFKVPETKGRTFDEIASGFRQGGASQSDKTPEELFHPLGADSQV

HS27 = test: Cytotoxicity against human HS27 cells assessed as reduction in cell viability measured after 48 hrs by Hoechst 33342/propidium iodide staining based imaging analysis; conditions: hs27, 48 h
In short: (§2)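 Cells were seeded at 10,000 per well (HS-27 at 3,000) in 10% FBS RPMI (leukemic lines) or DMEM (MDA-MB-231, HS-27). Compound in DMSO (1% v/v final) at 0.5–100 µM for 48 h. Hoechst 33342 and PI were added 2 h before automated imaging; dead cells were co-stained. Quadruplicates. CC50 was taken by linear interpolation between the two concentrations nearest 50% death.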

[4] = Selectivity index, ratio of CC50 for human HS27 cells to CC50 for human CCRF-CEM cells
In short: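 Ratio of HS-27 CC50 to CCRF-CEM CC50. Both came from Hoechst/PI differential nuclear staining imaging after 48 h exposure to 0.5–100 µM, in quadruplicate, with 10,000 CEM or 3,000 HS-27 cells/well. Each CC50 was estimated by linear interpolation between the two concentrations nearest 50% cell death.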

KCL-22 = test: Cytotoxicity against human KCL-22 cells assessed as reduction in cell viability measured after 48 hrs by Hoechst 33342/propidium iodide staining based imaging analysis; assay type: functional; in short: as §2
K562 = test: Cytotoxicity against human K562 cells assessed as reduction in cell viability measured after 48 hrs by Hoechst 33342/propidium iodide staining based imaging analysis; assay type: functional; in short: as §2
CCRF-CEM = test: Cell cycle arrest in human CCRF-CEM cells assessed as decrease in accumulation at S phase measured after 72 hrs by NIM-DAPI staining based flow cytometry; assay type: functional
In short: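 An asynchronous CEM culture was seeded at 100,000 cells/well in 1 mL complete RPMI and exposed to 10, 25 or 50 μM for 72 h. Controls were untreated cells, DMSO and hydrogen peroxide. Cells were pelleted at 262 g, resuspended, and stained with NIM-DAPI, which permeabilizes and stains DNA in one step. About 100,000 events per sample were read by flow cytometry. Triplicates.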

[5] = target: T2, Solute carrier family 2, facilitated glucose transporter member 1 (Homo sapiens); test: Inhibition of GLUT1 in human CCRF-CEM cells assessed as upregulation of GRP78 expression at 10 uM measured after 6 hrs by Western blot analysis; assay type: cell-based
In short: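 CEM cells were treated with 10 µM for 6 h. Untreated cells were the negative control and staurosporine the positive control. Cells were washed with cold PBS, lysed in Laemmli buffer with protease inhibitors, sonicated and quantified. Blots were blocked 45 min in PBS-Tween-5% milk, with primary antibody 3 h and secondary 1 h at room temperature.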

[6] = Cytotoxicity against human WBC assessed as cell viability at higher concentration measured after 48 hrs by MTT assay relative to control; assay type: tissue-based

Sequence of Histone deacetylase 4 (Homo sapiens) (P56524 whole entry): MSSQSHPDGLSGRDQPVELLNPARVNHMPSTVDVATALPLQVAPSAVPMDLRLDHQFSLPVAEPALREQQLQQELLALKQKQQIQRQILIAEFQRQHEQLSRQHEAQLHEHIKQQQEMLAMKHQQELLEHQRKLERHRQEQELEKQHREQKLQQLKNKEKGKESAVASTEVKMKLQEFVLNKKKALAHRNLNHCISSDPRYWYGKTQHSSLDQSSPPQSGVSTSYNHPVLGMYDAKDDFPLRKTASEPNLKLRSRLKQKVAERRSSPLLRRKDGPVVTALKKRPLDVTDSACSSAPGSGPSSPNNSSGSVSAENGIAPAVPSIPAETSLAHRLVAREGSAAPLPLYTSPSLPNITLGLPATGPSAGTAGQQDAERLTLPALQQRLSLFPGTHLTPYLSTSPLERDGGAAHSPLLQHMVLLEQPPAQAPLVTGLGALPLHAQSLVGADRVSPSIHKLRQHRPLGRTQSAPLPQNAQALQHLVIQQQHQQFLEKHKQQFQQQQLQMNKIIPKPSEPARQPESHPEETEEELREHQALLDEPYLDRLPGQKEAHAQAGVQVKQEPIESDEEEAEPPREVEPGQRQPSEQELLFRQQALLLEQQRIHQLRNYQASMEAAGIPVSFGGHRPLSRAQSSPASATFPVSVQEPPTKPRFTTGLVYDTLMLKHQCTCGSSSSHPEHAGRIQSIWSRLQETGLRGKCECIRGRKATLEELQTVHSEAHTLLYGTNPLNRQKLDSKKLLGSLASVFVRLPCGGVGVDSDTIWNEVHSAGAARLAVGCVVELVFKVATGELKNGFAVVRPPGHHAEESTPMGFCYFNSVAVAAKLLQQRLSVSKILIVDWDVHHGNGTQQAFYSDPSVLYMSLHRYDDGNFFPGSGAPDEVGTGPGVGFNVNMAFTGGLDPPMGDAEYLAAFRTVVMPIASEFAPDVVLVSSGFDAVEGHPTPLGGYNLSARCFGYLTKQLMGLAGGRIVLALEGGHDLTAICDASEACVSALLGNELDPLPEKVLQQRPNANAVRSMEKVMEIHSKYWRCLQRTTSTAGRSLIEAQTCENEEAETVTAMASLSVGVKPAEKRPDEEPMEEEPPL

SMILES	Activity [1]	Ratio IC50 (Homo sapiens)	inhibition [2]	inhibition [3]	CC50 (HS27)	Selectivity Index [4]	CC50 (KCL-22)	CC50 (K562)	Activity (CCRF-CEM)	inhibition [5]	Activity [6]
O=C(CN1C(=O)S/C(=C/c2ccco2)C1=O)Nc1ccc(Cl)c(Cl)c1	> 50%	10	> 50%	> 50%	> 100 µM	> 12.8	72.2 µM	43.3 µM	–	–	–
O=C(CN1C(=O)S/C(=C/c2ccco2)C1=O)Nc1nc2ccccc2s1	> 50%	–	> 50%	100%	44 µM	> 25.8	15.3 µM	91.9 µM	Dose-dependent effect	Active	> 62%
